According to ChEMBL document CHEMBL5325390, “1,2,4-Triazole-3-thione analogues with an arylakyl group at position 4 as metallo-β-lactamase inhibitors” (Bioorg Med Chem, 2022):
Calls of active or inactive are those of the source. The rule behind the calls is not given here.

Experiments:
Klebsiella pneumoniae [1] = experiment: Antimicrobial synergistic activity against blaVIM-1-producing multidrug-resistant Klebsiella pneumoniae 7023 clinical isolate assessed as meropenem MIC at 32 ug/ml by CLSI based broth microdilution method (reference value: 16 ug/ml); assay type: functional; settings: dose 32 µg/ml
[2] = Binding affinity to VIM-4 (unknown origin) expressed in Escherichia coli BL21(DE3) assessed as inhibition constant by measuring rate of substrate hydrolysis by UV-Vis spectrophotometric analysis
Method in brief: (§1)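 Purified MBL (1–70 nM) with 150 µM imipenem or meropenem as reporter substrate, 50 mM HEPES pH 7.5, 30 °C. Hydrolysis followed by absorbance at 300 nm without and with inhibitor (0.5 µM–1 mM). Ki from the slope of v0/vi vs [I] under a competitive model, or from Dixon plots varying inhibitor and substrate. […] Triplicate, mean ± SD.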

[3] = target: Metallo-beta-lactamase type 2 (Bacteria, UniProt C7C422); experiment: Binding affinity to NDM1 (unknown origin) expressed in Escherichia coli BL21(DE3) assessed as inhibition constant by measuring rate of substrate hydrolysis by UV-Vis spectrophotometric analysis; settings: read-out: Ki; method in brief: as §1
Metallo-beta-lactamase type 2, sequence (C7C422 whole entry): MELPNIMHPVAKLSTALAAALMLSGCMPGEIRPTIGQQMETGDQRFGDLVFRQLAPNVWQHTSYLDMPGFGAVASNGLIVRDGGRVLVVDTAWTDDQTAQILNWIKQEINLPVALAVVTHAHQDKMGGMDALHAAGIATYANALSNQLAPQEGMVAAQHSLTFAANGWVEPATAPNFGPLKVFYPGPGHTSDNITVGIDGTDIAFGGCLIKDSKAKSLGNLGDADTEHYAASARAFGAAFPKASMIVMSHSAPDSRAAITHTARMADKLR

Klebsiella pneumoniae [4] = experiment: Synergistic antimicrobial activity against blaVIM-4-producing multidrug-resistant Klebsiella pneumoniae VA416/02 clinical isolate assessed as fractional inhibitory concentration index in presence of meropenem by checkerboard assay; assay type: functional
Beta-lactamase VIM-1 = Beta-lactamase VIM-1 (Bacteria, UniProt Q8GDC1); experiment: Binding affinity to VIM-1 (unknown origin) expressed in Escherichia coli BL21(DE3) assessed as inhibition constant by measuring rate of substrate hydrolysis by UV-Vis spectrophotometric analysis; method in brief: as §1
Escherichia coli = experiment: Synergistic antimicrobial activity against blaNDM-1-producing multidrug-resistant Escherichia coli SI-004M clinical isolate assessed as meropenem MIC at 32 ug/ml by CLSI based microdilution method (reference value: 64 ug/ml); assay type: functional; settings: dose 32 µg/ml
Klebsiella pneumoniae [5] = experiment: Antimicrobial synergistic activity against blaVIM-4-producing multidrug-resistant Klebsiella pneumoniae VA416/02 clinical isolate assessed as meropenem MIC at 32 ug/ml by CLSI based broth microdilution method (reference value: 16 ug/ml); assay type: functional; settings: dose 32 µg/ml
[6] = Binding affinity to VIM-2 (unknown origin) expressed in Escherichia coli BL21(DE3) assessed as inhibition constant by measuring rate of substrate hydrolysis by UV-Vis spectrophotometric analysis; method in brief: as §1
[7] = Binding affinity to IMP1 (unknown origin) expressed in Escherichia coli BL21(DE3) assessed as inhibition constant by measuring rate of substrate hydrolysis by UV-Vis spectrophotometric analysis; settings: read-out: Ki; method in brief: as §1
[8] = test system: metallo-β-lactamase VIM-4 (Pseudomonas aeruginosa); experiment: Inhibition of VIM-4 (unknown origin) expressed in Escherichia coli BL21(DE3) assessed as substrate hydrolysis at 100 uM by UV-Vis spectrophotometric analysis relative to control
[9] = test system: metallo-β-lactamase VIM-2 (Pseudomonas aeruginosa); experiment: Inhibition of VIM-2 (unknown origin) expressed in Escherichia coli BL21(DE3) assessed as substrate hydrolysis at 100 uM by UV-Vis spectrophotometric analysis relative to control
[10] = test system: metallo-β-lactamase VIM-2 (Pseudomonas aeruginosa); experiment: Inhibition of VIM-2 (unknown origin) expressed in Escherichia coli BL21(DE3) assessed as substrate hydrolysis at 200 uM by UV-Vis spectrophotometric analysis relative to control
[11] = target: Metallo-beta-lactamase type 2 (Bacteria) (UniProt C7C422); experiment: Inhibition of NDM1 (unknown origin) expressed in Escherichia coli BL21(DE3) assessed as substrate hydrolysis at 100 uM by UV-Vis spectrophotometric analysis relative to control
Metallo-beta-lactamase type 2 (Bacteria), sequence (C7C422 whole entry): as above
Method in brief: (§2)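 Single-point screen at 100 or 200 µM inhibitor against purified MBL (1–70 nM) with 150 µM imipenem or meropenem reporter substrate, 50 mM HEPES pH 7.5, 30 °C. Initial hydrolysis rate read by absorbance at 300 nm and compared with the uninhibited reaction. Triplicate.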

[12] = test system: metallo-β-lactamase IMP-1 (Pseudomonas aeruginosa); experiment: Inhibition of IMP1 (unknown origin) expressed in Escherichia coli BL21(DE3) assessed as substrate hydrolysis at 100 uM by UV-Vis spectrophotometric analysis relative to control
[13] = test system: metallo-β-lactamase IMP-1 (Pseudomonas aeruginosa); experiment: Inhibition of IMP1 (unknown origin) expressed in Escherichia coli BL21(DE3) assessed as substrate hydrolysis at 200 uM by UV-Vis spectrophotometric analysis relative to control
[14] = target: Beta-lactamase VIM-1 (Bacteria) (UniProt Q8GDC1); experiment: Inhibition of VIM-1 (unknown origin) expressed in Escherichia coli BL21(DE3) assessed as substrate hydrolysis at 200 uM by UV-Vis spectrophotometric analysis relative to control; method in brief: as §2
[15] = target: Metallo-beta-lactamase type 2 (Bacteria) (UniProt C7C422); experiment: Inhibition of NDM1 (unknown origin) expressed in Escherichia coli BL21(DE3) assessed as substrate hydrolysis at 200 uM by UV-Vis spectrophotometric analysis relative to control; method in brief: as §2
[16] = test system: metallo-β-lactamase VIM-4 (Pseudomonas aeruginosa); experiment: Inhibition of VIM-4 (unknown origin) expressed in Escherichia coli BL21(DE3) assessed as substrate hydrolysis at 200 uM by UV-Vis spectrophotometric analysis relative to control
[17] = target: Beta-lactamase VIM-1 (Bacteria) (UniProt Q8GDC1); experiment: Inhibition of VIM-1 (unknown origin) expressed in Escherichia coli BL21(DE3) assessed as substrate hydrolysis at 100 uM by UV-Vis spectrophotometric analysis relative to control; method in brief: as §2
[18] = target: T1, Angiotensin-converting enzyme (Oryctolagus cuniculus) (UniProt P12822); experiment: Inhibition of rabbit lung angiotensin-converting enzyme at 100 uM using Abz-Gly-Phe-(NO2)-Pro as substrate by fluorescence based microplate reader analysis relative to control; assay type: tissue-based
T1 sequence (whole entry): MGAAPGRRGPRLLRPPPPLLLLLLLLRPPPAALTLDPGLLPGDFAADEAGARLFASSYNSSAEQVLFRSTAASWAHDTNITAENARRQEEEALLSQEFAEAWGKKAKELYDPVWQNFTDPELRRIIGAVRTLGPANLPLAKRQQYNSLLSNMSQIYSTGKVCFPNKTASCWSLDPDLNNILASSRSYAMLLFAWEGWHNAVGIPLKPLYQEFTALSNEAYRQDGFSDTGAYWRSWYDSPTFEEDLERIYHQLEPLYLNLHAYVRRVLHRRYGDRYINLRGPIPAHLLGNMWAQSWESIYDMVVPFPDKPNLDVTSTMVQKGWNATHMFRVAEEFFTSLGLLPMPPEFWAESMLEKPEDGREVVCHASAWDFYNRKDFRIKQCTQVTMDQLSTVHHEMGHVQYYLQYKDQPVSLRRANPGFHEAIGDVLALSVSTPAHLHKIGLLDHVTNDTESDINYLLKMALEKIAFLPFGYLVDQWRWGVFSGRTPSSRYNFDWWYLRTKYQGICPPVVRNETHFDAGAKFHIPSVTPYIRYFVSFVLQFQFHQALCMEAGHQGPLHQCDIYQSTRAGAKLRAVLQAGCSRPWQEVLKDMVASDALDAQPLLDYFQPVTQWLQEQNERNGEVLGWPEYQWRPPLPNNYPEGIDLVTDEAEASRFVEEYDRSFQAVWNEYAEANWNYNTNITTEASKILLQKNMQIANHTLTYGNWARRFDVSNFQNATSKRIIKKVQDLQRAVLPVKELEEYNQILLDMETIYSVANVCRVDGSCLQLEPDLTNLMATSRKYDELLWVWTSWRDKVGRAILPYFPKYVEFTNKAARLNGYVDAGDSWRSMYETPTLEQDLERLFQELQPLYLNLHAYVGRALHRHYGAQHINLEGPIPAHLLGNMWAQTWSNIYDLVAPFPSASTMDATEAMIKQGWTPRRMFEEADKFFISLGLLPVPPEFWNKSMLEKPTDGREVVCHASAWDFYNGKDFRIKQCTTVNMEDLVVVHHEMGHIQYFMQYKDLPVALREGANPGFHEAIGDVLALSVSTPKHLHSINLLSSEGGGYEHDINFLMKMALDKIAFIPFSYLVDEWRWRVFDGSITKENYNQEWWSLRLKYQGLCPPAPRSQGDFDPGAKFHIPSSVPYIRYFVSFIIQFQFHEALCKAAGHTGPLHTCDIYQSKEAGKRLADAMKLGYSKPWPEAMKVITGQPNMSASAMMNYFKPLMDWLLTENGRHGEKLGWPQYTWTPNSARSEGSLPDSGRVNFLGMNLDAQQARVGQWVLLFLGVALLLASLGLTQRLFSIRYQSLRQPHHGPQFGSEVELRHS
Method in brief: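 Rabbit lung ACE, 1.5 mU per well, in 150 mM Tris, 750 mM NaCl, pH 8.3, with Abz-Gly-Phe(NO2)-Pro substrate. Blank-corrected fluorescence of released Abz-Gly-OH (ex 316, em 413 nm) followed up to 90 min. Test compounds at 100 µM; captopril control at 100 nM. Inhibition % = 100 − (vi/v0 × 100).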

[19] = test system: metallo-β-lactamase L1 (Stenotrophomonas maltophilia); experiment: Inhibition of L1 (unknown origin) expressed in Escherichia coli BL21(DE3) assessed as substrate hydrolysis at 100 uM by UV-Vis spectrophotometric analysis relative to control
[20] = target: T2, Angiotensin-converting enzyme (Oryctolagus cuniculus, UniProt P12822); experiment: Binding affinity to rabbit lung angiotensin-converting enzyme assessed as inhibition constant
T2 sequence (P12822 whole entry): T1 sequence (whole entry)

[21] = target: T1, Angiotensin-converting enzyme (Oryctolagus cuniculus); settings: Lung, dose 100.0 nM

SMILES | MIC (Klebsiella pneumoniae [1]) | Ki [2] | Ki (Beta-lactamase VIM-1) | MIC (Escherichia coli) | MIC (Klebsiella pneumoniae [5]) | Ki [6] | Ki [7] | inhibition [8] | inhibition [9] | inhibition [10] | inhibition [11] | inhibition [12] | inhibition [13] | inhibition [14] | inhibition [15] | inhibition [16] | inhibition [17] | inhibition [18] | further results
Oc1ccc(CCn2c(-c3cccc(-c4ccccc4)c3)n[nH]c2=S)cc1O | 16 µg/mL | 0.68 µM | 1.3 µM | 32 µg/mL | 2 µg/mL | 1.7 µM | 9.2 µM | – | – | – | – | – | – | – | – | – | – | – | Ki [3]: 17.4 µM; FIC (Klebsiella pneumoniae [4]): 0.48
S=c1[nH]nc(Cc2ccc3ccccc3c2)n1-c1ccc(OCc2ccccc2)cc1 | – | – | – | – | – | – | – | < 30% | < 30% | < 50% | < 30% | < 30% | < 50% | < 50% | < 50% | < 50% | < 30% | – | –
Sc1nnc(-c2ccccc2)n1Cc1ccccc1 | 4 µg/mL | 1.5 µM | 0.72 µM | – | 4 µg/mL | – | 8 µM | – | – | – | < 30% | – | – | – | – | – | – | inactive | –
S=c1[nH]nc(-c2ccccc2)n1CCCc1ccccc1 | 2 µg/mL | 0.9 µM | 0.56 µM | 64 µg/mL | 2 µg/mL | 0.74 µM | 14 µM | – | – | – | < 30% | – | – | – | – | – | – | 50% | inhibition [19]: < 30%; FIC (Klebsiella pneumoniae [4]): 0.25; Ki [20]: 30 µM
S=c1[nH]nc(-c2cc3ccccc3[nH]2)n1-c1ccc(OCc2ccccc2)cc1 | – | – | – | – | – | – | – | < 30% | < 30% | < 50% | < 30% | < 30% | < 50% | < 50% | < 50% | < 50% | < 30% | – | –
O=C1OC(Cn2c(Cc3ccc4ccccc4c3)n[nH]c2=S)c2ccccc21 (stereo unspecified) | – | – | – | – | – | – | – | < 30% | < 30% | < 50% | < 30% | 30% | – | < 50% | < 50% | < 50% | < 30% | – | –
C[C@H](CS)C(=O)N1CCC[C@H]1C(=O)O | – | – | – | – | – | – | – | – | – | – | – | – | – | – | – | – | – | – | inhibition [21]: 96%
S=c1[nH]nc(Cc2ccccc2)n1CCc1ccccc1 | – | – | – | – | – | – | – | < 30% | < 30% | < 50% | < 30% | < 30% | < 50% | < 50% | < 50% | < 50% | < 30% | – | –
O=C(O)c1cccc(Cn2c(-c3ccccc3)n[nH]c2=S)c1 | 2 µg/mL | 0.4 µM | 1.4 µM | 32 µg/mL | 2 µg/mL | 1.8 µM | – | – | – | – | < 30% | < 30% | – | – | – | – | – | inactive | –
COc1ccc(O)c(-c2n[nH]c(=S)n2CC2OC(=O)c3ccccc32)c1 (stereo unspecified) | 2 µg/mL | 0.9 µM | 1.2 µM | 64 µg/mL | 2 µg/mL | 3.3 µM | – | – | – | – | 68% | 47% | – | – | – | – | – | inactive | –
